Screens as filed in PubChem BioAssay.
The list is not random: actives were taken first. Their share in the collection is about 2.2%.
STAT3 blocker: IL-6 driven STAT3 reporter inhibitors, primary screen, U3A cells, luciferase, luminescence, MLSCN library | IL-6 STAT3-luciferase reporter; host cell line lacks STAT1 | AID 862, 2007 | 190,000 tested, 0.89% active | inhibition, % at 5.5 µM;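 active = inhibition above the mean inhibition across all screened compounds plus 3 SD, cut at about 44% in these data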;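 note: 0% = DMSO only wells and 100% = 100 µM nifuroxazide control wells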
PPC-1+TRAIL kill: compounds killing PPC-1 cancer cells with TRAIL present, primary screen, TRAIL potentiator project, ATPLite luminescence, uHTS. AID 1443, 2008. PPC-1 cells + TRAIL, ATPLite viability luminescence. cell killing (% activity), % at 4 µM or 5 µM. 220,000 tested, 0.41% active;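 active = cell killing above 50% in the first pass at 4 µM, then a duplicate retest at 5 µM averaging 50% or more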;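 note: plate controls were cells with TRAIL plus DMSO for no effect and medium-only wells lacking cells for full effect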
FLuc stim CS: FLuc activators, initial screening, artefact control for FLuc-dependent activation tests, biochemical, ATPlite luminescence; Luciferin 4-monooxygenase (Photinus pyralis), P08659; ATPlite luciferase biochemical, 10 min; 0 = ATP-free wells, 1 = DMSO control; activation factor at 10 µM; 200,000 tested, under 10 active; AID 1027, 2008;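 active = luciferase activation factor, scaled between plate controls, of at least 2 with compound at 10 µM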
Target sequence (P08659 whole entry, looked up): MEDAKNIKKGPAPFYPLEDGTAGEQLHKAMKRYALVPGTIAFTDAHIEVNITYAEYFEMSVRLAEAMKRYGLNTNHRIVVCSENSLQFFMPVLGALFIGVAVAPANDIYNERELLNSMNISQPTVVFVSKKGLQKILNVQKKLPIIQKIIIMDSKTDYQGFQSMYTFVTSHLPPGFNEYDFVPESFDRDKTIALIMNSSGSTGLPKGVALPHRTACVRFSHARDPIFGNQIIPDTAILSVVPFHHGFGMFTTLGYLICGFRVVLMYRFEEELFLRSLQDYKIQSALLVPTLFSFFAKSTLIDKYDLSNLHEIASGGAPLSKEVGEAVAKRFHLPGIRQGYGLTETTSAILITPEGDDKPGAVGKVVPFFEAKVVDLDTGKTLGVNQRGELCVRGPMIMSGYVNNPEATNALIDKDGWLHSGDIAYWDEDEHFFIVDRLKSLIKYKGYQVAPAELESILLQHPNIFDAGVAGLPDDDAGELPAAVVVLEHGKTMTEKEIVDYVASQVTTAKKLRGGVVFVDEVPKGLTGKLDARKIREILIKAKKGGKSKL
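assay system = Luciferase/luciferin detection reagent, cell-free biochemical luciferase assay | also added = ATP substrate | times = 10 min post-reagent at room temperature | measured by = luminescence from luciferase reaction | measure = luciferase activation, seen as luminescence increase over controls | benchmarks = low control with PBS replacing ATP, high control enzyme plus ATP without compound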
HSP90 inh: HSP90 inhibitors, primary screen, cell lysate, luminescence | Heat shock protein HSP 90 (rabbit reticulocyte lysate; luciferase refolding) | Rabbit reticulocyte lysate, luciferase refolding luminescence, 3 h | inhibition, % at 5.6 µM | 290,000 tested, 0.91% active | AID 1789, 2009;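 active = inhibition above the screen-wide mean plus 3 SD, computed separately per campaign, cut at about 16% in these data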;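 note: 0% = DMSO wells and 100% = 60 µM geldanamycin wells; inhibitors lower the luminescence because luciferase stays unfolded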
FLuc inh counter: firefly luciferase enzyme inhibitors, primary screen, artefact control for luciferase-based inhibitor screens, biochemical, luminescence, ATPLite | 10 min | AID 1006, 2008 | inhibition, % at 10 µM | 200,000 tested, 1.5% active;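 active = inhibition above about 50% when tested at 10 µM, limit read from the data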
C8 TRAIL sens: viability loss with TRAIL in NB7+C8 cells, primary screen, TRAIL sensitizer project, cell-based, ATPlite luminescence; inhibition (viability loss, TRAIL sensitization), % at 10 µM; 360,000 tested, 1% active; AID 624354, 2012;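 active = compounds causing at least 50% loss of cell viability in the single-dose screen, relative to plate controls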
Numbers without * were called inactive; / = no result shown; ! = a repeat was not active.

SMILES	STAT3 blocker	PPC-1+TRAIL kill	FLuc stim CS	HSP90 inh	FLuc inh counter	C8 TRAIL sens
O=C(/C=C/c1ccc(Cl)cc1Cl)c1nc2ccccc2[nH]1	13	27	0.3	1	66*	37
Cc1cc(C(=O)COC(=O)[C@H](C)NC(=O)c2ccco2)c(C)n1Cc1ccco1	8	14	0.4	-1	56*	1
COc1cccc(-c2cc3nc(-c4ccccc4)cc(N4CCN(C(=O)c5ccoc5)CC4)n3n2)c1	/	/	/	/	/	79*
CCC(=Cc1ccccc1OC)c1ccncc1	/	/	/	/	/	5
COC(=O)C(=CC(=CN(C)C)C=C(C(=O)OC)C(=O)OC)C(=O)OC	/	-5	/	1	/	18
COc1ccc(-c2nc3c(C)cc(Br)cn3c2Cc2ccsc2)cc1OC	/	/	/	/	/	-16
CCOc1ccc(NC(=O)c2ccc(NC(=O)c3ccc(NC(N)=O)cc3)cc2)cc1	/	/	/	/	/	-10
CC(C)(C)c1ccc(C(=O)O)c(C(=O)c2ccc(C(=O)O)cc2)c1	/	6	/	2	/	5
CCOc1ccc(C2=C(C=Nc3c(C)n(C)n(-c4ccccc4)c3=O)C(c3ccc(F)cc3)c3ccccc3O2)cc1 (configuration not stated)	-2	7	1	-1	-5	-2
COc1ccc(-c2cnnc(N/N=C/c3ccc(O)cc3)n2)cc1	16	41	0.3	-2	73*	11
COc1nc(-c2ccc(C)cc2)ccc1-c1noc(-c2ccco2)n1	-12	3	1.1	9	-5	4
COc1cc(OC)cc(C(=O)Nc2ccc3c(c2)OCCO3)c1	/	/	/	-1	/	51*
N#CCCN(C(=O)CCl)c1cccc(Cl)c1	27	-2	1	1	-2	-8
CC(=O)c1sc(N/N=C\c2ccccc2O)nc1C	-6	/	0.3	1	68*	35
Cn1c(=O)c(C(=O)CSc2nncs2)c(N)n(Cc2ccccc2)c1=O	14	-18	1	4	-3	14
Cc1ccc(C2=C/C(=C/c3cccs3)C(=O)O2)cc1	-7	13	0.1	4	85*	-3
CC(C)c1nnc(NC(=O)c2nc(S(=O)(=O)Cc3ccc(F)cc3)ncc2Cl)s1	/	/	/	9	/	94*
CC1(C)CC(Cc2ccccc2C(F)(F)F)N(C(=O)OC(C)(C)C)C1 (configuration not stated)	/	/	/	/	/	-11
Cc1cc2nc(-c3ccc(SCC(=O)Nc4ccc5c(c4)OCCO5)nc3)[nH]c2cc1C	10	46	0.2	-1	81*	67*
COCCN(C(=S)Nc1ccc(OC)cc1)C1CCN(C(C)=O)CC1	-1	6	1.1	3	-8	-1
N#Cc1ccsc1NC(=O)C1=COCCO1	/	/	/	/	/	25
COc1ccc(C[C@@H]2OC3(C=CC(=O)C=C3)O[C@H]2Cc2ccc(OC)cc2)cc1	/	/	/	/	/	93*
Cc1ccc(OCC(=O)N(Cc2ccccc2)c2c(N)n(Cc3ccccc3)c(=O)[nH]c2=O)c(C)c1	/	/	/	/	/	7
Cc1ccc(-c2nc(N)s[n+]2-c2ccccc2)cc1	0	17	0.2	2	80*	22
CCCCC(CC)CN1C(=O)/C(=C/c2ccncc2)SC1=S (configuration not stated)	-3	3	1	-1	0	86*
SMILES	STAT3 blocker	PPC-1+TRAIL kill	FLuc stim CS	HSP90 inh	FLuc inh counter	C8 TRAIL sens
CCOc1ccc(/C=N/Nc2ccccn2)cc1OC	-5	14	0.4	0	58*	26
O=C(Nc1ccc2c(c1)OCCO2)c1cc2sccc2n1Cc1ccccc1	27	17	1	-1	3	-4
Cc1ccc(OCCC(=O)OCC(=O)Nc2cc(S(=O)(=O)N(C)C)ccc2C)cc1	-3	22	0.4	-2	58*	-3
Cc1c(C(=O)N2CCc3ccccc32)oc2ccccc12	-5	28	0.3	2	73*	61*
CN(Cc1ccc(Cl)cc1Cl)C(=O)C1CSC2(C)CCC(=O)N12 (configuration not stated)	/	/	/	/	/	-1
O=c1[nH]nc(SC2CCCCC2)c(=O)[nH]1	/	/	/	/	/	-4
CCOc1ccc(N2C(N)=NC(N)=NC2(C)C)cc1	11	33	1.2	2	-17	75*
Cc1ccccc1OCc1nc2ccccc2[nH]1	24	27	0.5	10	53*	24
CCc1ccc(NC(=O)c2n[nH]c(=O)c3ccccc23)cc1	/	11	/	0	/	4
Nc1nc(N)c2cc(S(=O)(=O)c3cccc(C(F)(F)F)c3)ccc2n1	/	/	/	/	/	73*
CC(C)c1ccc(S(=O)(=O)/N=C2/C=C(Sc3ncn[nH]3)C(=O)c3ccccc32)cc1	-59	39	0.9	60*	7	8
O=C(COC(=O)c1ccc2ccccc2n1)c1ccccc1	-11	21	0.4	-1	60*	-2
CC(C)(C)c1ccc(-c2n[nH]c(=S)n2-c2ccccc2)cc1	/	/	/	0	/	10
COc1ccc(/C=N\NC(=O)C2=NNC(=O)C2C)cc1 (configuration not stated)	-4	29	0.3	-6	69*	39
CCn1cnc2cc(NC(=O)c3cccs3)ccc21	12	17	0.5	0	51*	23
O=C(NCc1ccco1)C1(c2ccccc2)CCCC1	2	12	1	-3	0	2
O=C(CN(Cc1ccccc1)S(=O)(=O)c1ccc(F)cc1)NCc1cccnc1	/	/	/	-4	/	5
CCC(=O)Nc1ccc(NC(=O)c2ccccc2)nc1	32	30	0.4	11	62*	34
O=C(Nc1c(Cl)cc2c(c1Cl)Cc1cc([N+](=O)[O-])ccc1-2)C(Cl)Cl	/	/	/	/	/	86*
Cc1ccc(-n2c(C)cc(/C=c3/sc4nc5ccccc5n4c3=O)c2C)cc1	63*	-6	0.6	1	39	/
O=C(N/N=C1\C/C(=N\NC(=O)c2ccncc2)c2ccccc21)c1ccncc1	-34	-12	0.3	-2	69*	48
COc1ccccc1Nc1nc(N)nc(CCl)n1	/	26	/	0	/	92*
NC(=O)c1ccc2nc(-c3ccccc3)c(-c3ccccc3)nc2c1	/	/	/	-1	/	-4
CCOc1ccc(Nc2nc(N)nc(CN3CCN(c4ccccc4F)CC3)n2)cc1	18	-8	1	2	-3	3
C[C@H]1CN([C@@H](C)CO)C(=O)CCCn2nncc2CO[C@H]1CN(C)C(=O)NC1CCCCC1	/	/	/	/	/	-7
Cc1nnsc1NC(=O)OCc1ccc(Cl)cc1Cl	27	17	1	1	-1	12
CCc1ccc(N2C=C(C(=O)OC)C(c3cccc4ccccc34)C(C#N)=C2N)cc1 (configuration not stated)	/	/	/	/	/	28
